M5 antag = antagonists of human muscarinic M5 receptor (CHRM5); CHO-hM5 cells, Fluo-8 calcium fluorescence, ACh EC80; inhibition, % at 3 µM; actives 0.59% (n = 360,000); AID 624040; P08912;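 active means inhibition above a per-plate cutoff, the mean of that plate's test compounds plus 3 SD, cut at about 27% in these data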
M4 ag = CHRM4 agonism in calcium assay; CHO-K1 hM4/Gqi5, Fluo-8 calcium fluorescence; vehicle 0%, full acetylcholine response 100%; activation, % at 3 µM; actives 0.14% (n = 360,000);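 active means activation above the run mean over all test wells plus 3 SD, cut at about 32% in these data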;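 further: peak over basal fluorescence ratio per well then scaled between controls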
Target sequence (P08173 whole entry, looked up): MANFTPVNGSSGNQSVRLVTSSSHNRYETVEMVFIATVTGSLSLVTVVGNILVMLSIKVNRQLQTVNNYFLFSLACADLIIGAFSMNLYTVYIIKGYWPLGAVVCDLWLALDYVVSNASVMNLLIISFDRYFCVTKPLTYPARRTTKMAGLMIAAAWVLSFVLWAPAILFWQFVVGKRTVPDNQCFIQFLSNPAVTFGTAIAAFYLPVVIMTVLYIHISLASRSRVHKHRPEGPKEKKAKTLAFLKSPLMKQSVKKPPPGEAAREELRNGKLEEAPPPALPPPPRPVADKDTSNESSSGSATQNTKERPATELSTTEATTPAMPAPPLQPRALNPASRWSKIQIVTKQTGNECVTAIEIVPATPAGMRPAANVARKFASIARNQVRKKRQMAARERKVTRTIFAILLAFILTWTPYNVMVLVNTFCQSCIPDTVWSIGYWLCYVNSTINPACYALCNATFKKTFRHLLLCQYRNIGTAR
CHRM4 antagonist = CHRM4 antagonism in calcium assay. CHO-hM4 cells, ACh EC80, Fluo-8 calcium fluorescence. inhibition, % at 3 µM. actives 0.73% (n = 360,000);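 active means inhibition above its plate's cutoff, the mean inhibition of sample wells plus 3 SD, cut at about 27% in these data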
M4 PAM = CHRM4 positive allosteric modulation. actives 0.4% (n = 360,000). CHO-K1 hM4/Gqi5, Fluo-8 calcium fluorescence, ACh EC20; 0% = ACh EC20, 100% = maximal ACh. activation, % at 3 µM;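 active means activation above its plate's cutoff, the mean activation of sample wells plus 3 SD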
M5 ag = agonists of human muscarinic M5 receptor (CHRM5) | activation, % at 3 µM | actives 0.19% (n = 360,000) | CHO-K1 hM5 cells, Fluo-8 calcium fluorescence; 0% DMSO wells, 100% maximal acetylcholine response | P08912;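 active means activation above the run's mean over test compounds plus 3 SD, cut at about 23% in these data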;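 further: signal is peak over basal fluorescence ratio across the kinetic read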
CHRM5 PAM = CHRM5 positive allosteric modulation. P08912. CHO-K1 hM5, Fluo-8 calcium, ACh EC20 PAM; 0% = ACh EC20, 100% = ACh EC100. activation, % at 3 µM. actives 0.3% (n = 360,000). AID 624038;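 active means activation above the run cutoff, the mean activation of all test compounds plus 3 SD, cut at about 18% in these data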
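Assay system: CHO-K1 hM5 cells. Also added: acetylcholine at EC20 concentration, added after compound. Dosing: 3 µM, single dose. Times: compound preincubation 140 s before EC20 acetylcholine addition. Signal: Fluo-8 calcium fluorescence. Measure: % activation relative to EC20 and EC100 ACh responses. Repeats: singlicate, one well per test compound.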
A number is an active result; 0 = inactive. In the library only some 1.8% were active in any assay of this set; here they are far more common.

SMILES	M5 antag	M4 ag	CHRM4 antagonist	M4 PAM	M5 ag	CHRM5 PAM
Cc1cc(C)c2c(n1)sc1c(N3CCCCC3)ncnc12	0	0	0	23	0	0
Cc1ccc(/C=N/NC(=O)c2nnn(-c3nonc3N)c2-c2cccs2)cc1	0	0	0	0	30	0
COc1ccc2[nH]c(C(=O)N3CCN(c4ccccc4F)CC3)c(C)c2c1	0	0	0	0	0	0
CCCCN1C(=O)C(=O)N(CC(=O)Nc2cc(Cl)ccc2OC)C1=O	0	0	0	24	0	0
Cc1ccc(C(C)C)cc1OCC(=O)NNC(=O)Nc1ccccc1	0	0	61	0	0	0
CCN(C[C@H]1N[C@@](CC)(C(=O)OC)[C@H]2C(=O)N(C)C(=O)[C@@H]12)S(=O)(=O)c1ccc(OC(F)(F)F)cc1	0	0	0	0	0	0
CCC(C)(C)n1nnnc1C(c1ccc(C)cc1)N1CCN(C(=O)c2ccco2)CC1 (stereo not given)	0	0	0	0	0	35
CC(=O)c1sc(NC(=O)CCS(=O)(=O)c2ccc(F)cc2)nc1C	0	0	0	0	0	0
Cc1ccc(-c2nn(CCC(=O)O)cc2/C=C\C(=O)c2ccc(Br)cc2)cc1	0	0	0	19	0	23
CC1(C)C(=O)OC(c2ccccc2)C(C)(C)C1=O (stereo not given)	31.5	0	0	0	0	0
N#CC1=C(SCC(=O)NC2CC2)NC(=O)C(C#N)C12CCCCC2 (stereo not given)	0	0	0	0	0	0
C1=CN2CCC1C(c1ccccc1)C2 (stereo not given)	74	0	36	0	0	0
O=C1NC[C@H](c2ccccc2)OC(=O)[C@@H](Cc2ccc(F)cc2)C/C=C\C[C@H]1CC(=O)N(CCO)Cc1ccccc1	0	36	34	0	0	0
COc1ccc(OC)c(NC(=O)c2nc(S(=O)(=O)Cc3ccccc3)ncc2Cl)c1	0	0	44	0	0	0
CN(C)c1ccc(CC(=O)N2CCCCC2c2cc(C(=O)Nc3ccccc3)no2)cc1 (stereo not given)	0	0	0	0	0	0
O=C(c1cccc(C(F)(F)F)c1)N1CCCCCC1	0	0	0	0	0	0
O=C(Cn1c(=O)c2cccn2c2ccc(F)cc21)N1CCN(c2ccc(F)cc2)CC1	28	0	0	0	0	0
COc1ccc(CNC[C@@H](CCCCN(C)Cc2ccc(OC)cc2)N2C[C@H](c3ccccc3)N(CCc3ccc(Cl)c(Cl)c3)C(=O)C2=O)cc1	0	60	0	0	0	0
CCN(CC)c1ccc(/C=C(/C#N)c2nc3ccccc3[nH]2)c(OC(C)C)c1	0	57	0	0	0	0
COc1ccc(-c2ccc(C(=O)Nc3cccc(F)c3)c3occc23)c(C)c1	0	0	0	0	0	0
COc1ccc(S(N)(=O)=O)cc1C(N)=O	0	0	0	0	0	0
CC(=O)Nc1ccc(-n2c(=O)c3ccccc3c3ccccc3c2=O)cc1	0	0	0	0	0	0
O=C1CCN(Cc2ccco2)C(=S)N1	0	0	0	0	0	0
CC(C)(C)NS(=O)(=O)c1ccc(NC(=O)Cc2ccccc2[N+](=O)[O-])cc1	0	0	0	20	0	0
COc1ccc(N2CCN(C(=O)COC(=O)/C=C/c3ccc(OC(F)F)cc3)CC2)cc1	0	0	0	23.1	0	0
SMILES	M5 antag	M4 ag	CHRM4 antagonist	M4 PAM	M5 ag	CHRM5 PAM
Cc1occc1C(=O)NNC(=O)Nc1ccc(F)cc1F	0	0	0	0	0	0
COCCNC(=O)CSc1c2c(nc3ccc(Cl)cc13)CCCC2	0	0	0	0	0	0
CCC(C)(C)NC(=O)C1CCN(S(=O)(=O)c2cccs2)CC1	33	0	0	0	0	0
Nc1nonc1N/N=C\c1ccccc1	0	0	27	0	0	0
CCCc1nnc2n1N=C(c1ccc(C)cc1)CS2	0	0	0	0	0	0
Cc1ccccc1OCC(O)Cn1c(=N)n(Cc2ccccc2)c2ccccc21 (stereo not given)	0	0	27	0	0	0
Cc1c(O)c(S(=O)(=O)c2ccccc2)c(=O)n(-c2ccccc2)c1-c1ccccc1	0	0	26.9	0	0	0
C=CCN(CC=C)S(=O)(=O)c1ccc(C(=O)Nc2nnc(CSC)o2)cc1	0	0	0	0	0	0
O=C(NCCN1CCCC1)c1ccc(Cn2c(=S)[nH]c3ccc(Br)cc3c2=O)cc1	0	0	0	0	46	0
COc1ccc(C(=O)Oc2cc3c4c(c2)C(C)=CC(C)(C)N4C(=O)C3=O)cc1OC	0	0	0	0	0	0
COc1ccc(NC(=O)c2ccc3c(c2)OCO3)cc1Cl	0	0	0	0	0	29
Cc1ccccc1NC(=O)Nc1nc(C(N)Cc2ccccc2)cs1 (stereo not given)	0	36	0	0	0	0
Nc1c(O)cccc1C(=O)O	0	0	0	0	0	0
C=CCN1C=CC(=CC=C(C#N)C#N)C=C1	0	0	0	0	28	0
COCCN(C(=O)COC(=O)c1ccccc1Oc1ccccc1)c1c(N)n(Cc2ccccc2)c(=O)[nH]c1=O	0	0	0	0	0	0
O=C(NC1CC1)c1cccc2c1C(=O)c1ccc(N3CCC(Cc4ccccc4)CC3)cc1S2(=O)=O	0	0	27	0	0	0
CC(=O)c1ccc(NC(=S)NC(NC(=O)c2ccco2)C(Cl)(Cl)Cl)cc1 (stereo not given)	0	0	0	0	27.1	0
COc1ccc(-n2c3c(cc(C(=O)N4CCCCC4)c2=O)C(=O)CC(C)(C)C3)cc1	0	0	27	0	0	0
Cc1ccc2c(c1)C(=O)C(=O)N2Cc1ccc(C(F)(F)F)cc1	0	32	0	0	44	0
C[C@]1(O)CC(=O)C=C[C@H]1Nc1ccccc1	0	0	0	0	0	0
CCCCCCN1C=CC(=C/C=C(\C#N)C(=O)OCC)C=C1	34	253	36	0	51	0
CNc1nc(NCCOc2ccccc2Cl)c2sccc2n1	0	0	0	0	0	0
O=C(CSc1nc2ccccc2s1)Nc1ccc(N2CCOCC2)c(Cl)c1	0	0	0	0	0	0
CCOC(=O)C1=C[C@@H](C(C)C)N(S(=O)(=O)c2ccc(C)cc2)[C@H]1c1ccccc1F	0	0	0	0	0	0
CCN(c1ccccc1)S(=O)(=O)c1ccc(NC(=O)c2nc(S(C)(=O)=O)ncc2Cl)cc1	29	36	75	0	0	0

Compound activity (PubChem BioAssay)
